From publication PMC3057505 (Journal of medicinal chemistry, 2010)
Entries after “also recorded” stand apart in the source; their conditions may differ. Blank lines part the entries; values can stand above or below the molecule they belong to.

How the values were obtained:
[1] = DPPH free radical scavenging assay; type: physicochemical; details: for DPPH free radical scavenging activity relative to quercetin: vs quercetin IC50 = 1.3 ± 1.1 μM; for fold less potent than quercetin in DPPH free radical scavenging: p < 0.05 vs quercetin
[2] = system: Aβ plaques; experiment: In vivo BBB delivery to Aβ plaque-bearing PDAPP mouse brain; set-up: species or system PDAPP transgenic mice; details: single 50 mg/kg IP, ten-month-old PDAPP mice, sacrificed 48 h after injection
Summary of the method: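 Ten-month-old PDAPP transgenic mice received a single ip dose of 50 mg/kg test compound, with vehicle-only controls (10% DMSO/PBS). At 48 h they were killed by transcardial perfusion with 4% PFA in PBS. Brains were cryoprotected, frozen, sectioned, postfixed 5 min in 4% PFA, washed in PBS and mounted. Plaque fluorescence was imaged in hippocampal CA1 and dentate gyrus at 10× and 40×.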

[3] = system: Aβ plaques in human AD brain sections; experiment: Fluorescence staining of human AD brain sections; type: binding; details: 50 μM, 30 min, 9:1 PBS:EtOH, frozen sections 10 μm
Summary of the method: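 Frozen 10 μm sections of human AD brain and age-matched control brain. Stained 30 min with 50 μM test compound in 9:1 PBS/EtOH, made by diluting a DMSO stock to 0.50 mM in EtOH and then into PBS/EtOH. Washed in turn with 75% aqueous EtOH, 95% EtOH and xylene. Plaque staining was read by fluorescence microscopy.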

[4] = target: aggregated amyloid peptide Aβ1-40 (Homo sapiens, UniProt P05067); experiment: In vitro Aβ1-40 binding affinity by fluorescence titration; details: for decrease in Aβ binding affinity: compared to 4; for fold weaker Aβ binding affinity compared to 4: ratio of Kd vs compound 4
aggregated amyloid peptide Aβ1-40, sequence (P05067 672-711 limits assumed): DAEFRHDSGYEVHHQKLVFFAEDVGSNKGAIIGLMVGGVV

[5] = system: Aβ plaques; type: binding, APP/PS1 transgenic mouse
Summary of the method: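 Brains from 11-month-old APP/PS1 mice (Tg2576 APP Swedish × M146L PS1 line) were perfused with 4% paraformaldehyde, cryoprotected in 20% sucrose and cut into 10 μm frozen sections, three per dilution point. Sections were stained 30 min with 50 μM test compound in 9:1 PBS/EtOH, then washed in 75% EtOH, 95% EtOH and xylene. S/N was taken as plaque fluorescence over background tissue.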

[6] = system: Aβ plaques; details: APP or APP/PS1 mice; cited from earlier work

Compound: Oc1ccc(/C=C/c2ccc(/C=C/c3ccc(O)cc3)cc2)cc1 [Compound 4, (E,E)-1,4-bis(4-hydroxystyryl)benzene]
DPPH free radical scavenging activity relative to quercetin [1]: no less effective than quercetin
BBB crossing and Aβ plaque binding in vivo ([2]; 50 mg/kg): crossed the BBB and bound to Aβ plaques in vivo; also recorded: crossed the blood-brain-barrier and bound to Aβ plaques in vivo
staining of Aβ plaques in human AD brain sections [3]: bind specifically to Aβ plaques in human brain sections

Compound: Oc1cccc(/C=C/c2ccc(/C=C/c3cccc(O)c3)cc2)c1 [Compound 8, (E,E)-1,4-bis(3-hydroxystyryl)benzene]
BBB crossing and Aβ plaque binding in vivo ([2]; 50 mg/kg): crossed the BBB and bound to Aβ plaques in vivo; also recorded: crossed the blood-brain-barrier and bound to Aβ plaques in vivo
staining of Aβ plaques in human AD brain sections [3]: bind specifically to Aβ plaques in human brain sections

Compound: Oc1ccccc1/C=C/c1ccc(/C=C/c2ccccc2O)cc1 [Compound 9, (E,E)-1,4-bis(2-hydroxystyryl)benzene]
fold less potent than quercetin in DPPH free radical scavenging [1]: 3 to 7 fold
fold weaker Aβ binding affinity compared to 4 [4]: 84 fold
Aβ binding specificity ([5]; APP/PS1 mouse brain sections): good binding specificity

Compound: Oc1cc(O)cc(/C=C/c2ccc(/C=C/c3cc(O)cc(O)c3)cc2)c1 [Compound 10, (E,E)-1,4-bis(3,5-dihydroxystyryl)benzene]
fold less potent than quercetin in DPPH free radical scavenging [1]: 3 to 7 fold
BBB crossing and Aβ plaque binding in vivo [2]: crossed the BBB and bound to Aβ plaques in vivo
fold weaker Aβ binding affinity compared to 4 [4]: 17 to 27 fold
staining of Aβ plaques in human AD brain sections [3]: bind specifically to Aβ plaques in human brain sections

Compound: Oc1cccc(/C=C/c2ccc(/C=C/c3ccc(O)c(O)c3)cc2)c1 [Compound 15, (E,E)-1-(3-hydroxystyryl)-4-(3,4-dihydroxystyryl)benzene]
fold less potent than quercetin in DPPH free radical scavenging [1]: 3 to 7 fold

Compound: Oc1ccc(C#Cc2ccc(C#Cc3ccc(O)cc3)cc2)cc1 [Compound 17]
fold weaker Aβ binding affinity compared to 4 [4]: 6 fold
fold loss in specificity compared to 4 ([5]; ratio of S/N vs compound 4): 2.4 fold

Compound: O=C(O)c1cc(/C=C/c2ccc(/C=C/c3ccc(O)c(C(=O)O)c3)cc2)ccc1O [Compound X-34]
BBB penetration and binding to Aβ plaques [6]: penetrate the blood – brain barrier (BBB) and bind to Aβ plaques

Compound: O=C(O)c1cc(/C=C/c2ccc(/C=C/c3ccc(O)c(C(=O)O)c3)c(F)c2)ccc1O [FSB]
BBB penetration and binding to Aβ plaques [6]: penetrate the blood – brain barrier (BBB) and bind to Aβ plaques

Further lines, with some results ahead:

decrease in Aβ binding affinity [4]: two order of magnitude decrease
Compound: Oc1ccc(/C=C/c2cccc(/C=C/c3ccc(O)cc3)c2)cc1 [Compound 6, (E,E)-1,3-bis(4-hydroxystyryl)benzene]
DPPH free radical scavenging activity relative to quercetin [1]: no less effective than quercetin

decrease in Aβ binding affinity [4]: two order of magnitude decrease
Compound: Oc1ccc(/C=C/c2ccccc2/C=C/c2ccc(O)cc2)cc1 [Compound 7, (E,E)-1,2-bis(4-hydroxystyryl)benzene]
fold less potent than quercetin in DPPH free radical scavenging [1]: 3 to 7 fold

fold weaker Aβ binding affinity compared to 4 [4]: 16 fold
Compound: Oc1ccc(/C=C/c2ccc(/C=C/c3ccccc3)cc2)cc1 [Compound 11, (E,E)-1-styryl-4-(4-hydroxystyryl)benzene]

fold weaker Aβ binding affinity compared to 4 [4]: 370 fold
fold weaker Aβ binding affinity compared to 8 ([4]; ratio of Kd vs compound 8): 660 fold
Compound: Oc1ccc(/C=C/c2ccc(/C=C/c3cccc(O)c3)cc2)cc1 [Compound 12, (E,E)-1-(4-hydroxystyryl)-4-(3-hydroxystyryl)benzene]
DPPH free radical scavenging activity relative to quercetin [1]: no less effective than quercetin

fold weaker Aβ binding affinity compared to 4 [4]: 17 to 27 fold
Compound: Oc1ccc(/C=C/c2ccc(/C=C/c3ccc(O)c(O)c3)cc2)cc1 [Compound 13, (E,E)-1-(4-hydroxystyryl)-4-(3,4-dihydroxystyryl)benzene]

fold weaker Aβ binding affinity compared to 4 [4]: 17 to 27 fold
Compound: Oc1ccc(/C=C/c2ccc(/C=C/c3cc(O)cc(O)c3)cc2)cc1 [Compound 14, (E,E)-1-(4-hydroxystyryl)-4-(3,5-dihydroxystyryl)benzene]
fold less potent than quercetin in DPPH free radical scavenging [1]: 3 to 7 fold

decrease in Aβ binding affinity [4]: three orders of magnitude weaker
Compound: Oc1ccc(/C=C/c2ccc(O)cc2)cc1 [Compound 16]
DPPH free radical scavenging activity relative to quercetin [1]: no less effective than quercetin
